These results are taken from ChEMBL document CHEMBL1649486, “Comparative efficacies of telavancin and vancomycin in preventing device-associated colonization and infection by Staphylococcus aureus in rabbits” (2009).

Assay type in all cases: functional
The test system of assay [1] is Staphylococcus aureus. The experiment in a line: Antimicrobial activity against Staphylococcus aureus P1 infected in New Zealand rabbit assessed as decrease in catheter related infection rate at 15 mg/kg, iv (reference value: 100%). Set-up: scale not given: the % may be the effect or the level left. In short, it runs like this:
(§1)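 Female specific-pathogen-free New Zealand White rabbits, 4-7 months old, 3-4 kg, nine per group. Each got a single iv dose over ~2 min under anesthesia, with D5W as control. Six subcutaneous catheter segments per rabbit were surface-inoculated with 10^5 CFU MSSA P1. Infection = inoculated strain grown from both the device sonication culture and a swab of adjacent soft-tissue collection or wound discharge; rate = infected/total devices.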

The test system of assay [2] is Staphylococcus aureus. The experiment in a line: Antimicrobial activity against Staphylococcus aureus P1 infected in New Zealand rabbit assessed as decrease in catheter related infection rate at 45 mg/kg, iv (reference value: 100%). Further details: scale not given: the % may be the effect or the level left. In short, it runs like this:
as §1

Assay [3] concerns Staphylococcus aureus. As to the kind of experiment: Antimicrobial activity against Staphylococcus aureus P1 infected in New Zealand rabbit assessed as decrease in catheter bacterial colonization rate at 30 mg/kg, iv (reference value: 100%). Set-up: scale not given: the % may be the effect or the level left. Put shortly: (§2)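 Female specific-pathogen-free New Zealand White rabbits, 4-7 months old, 3-4 kg, nine per group. Each got a single iv dose over ~2 min under anesthesia, with D5W as control. Six 2-cm polyurethane catheter segments were implanted subcutaneously in the back, and each surface was inoculated with 10^5 CFU MSSA P1 in Trypticase soy broth. Explants were sonicated in 2 ml saline and the sonicate cultured (detection limit 10 CFU). Colonization = inoculated strain grown from sonicate; rate = colonized/total devices.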

Assay [4] relates to Staphylococcus aureus. The experiment in a line: Antimicrobial activity against Staphylococcus aureus P1 by macrodilution method. In short, it runs like this: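 MIC and minimal bactericidal concentration determined in triplicate by standard broth macrodilution against MSSA clinical isolate P1.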
Assay [5] has as its system Staphylococcus aureus. The experiment in a line: Antimicrobial activity against Staphylococcus aureus P1 infected in New Zealand rabbit assessed as decrease in catheter related infection rate at 30 mg/kg, iv (reference value: 100%). Further details: scale not given: the % may be the effect or the level left. In short, it runs like this: as §1
For assay [6], the system named is Staphylococcus aureus. As to the kind of experiment: Antimicrobial activity against Staphylococcus aureus P1 infected in New Zealand rabbit assessed as decrease in catheter bacterial colonization rate at 45 mg/kg, iv (reference value: 100%). Set-up: scale not given: the % may be the effect or the level left. Put shortly: as §2
Assay [7] relates to Staphylococcus aureus. As to the kind of experiment: Antimicrobial activity against Staphylococcus aureus P1 infected in New Zealand rabbit assessed as decrease in catheter bacterial colonization rate at 15 mg/kg, iv (reference value: 100%). Further details: scale not given: the % may be the effect or the level left. In short, it runs like this: as §2

The structures appear in SMILES notation. Converted amounts (≈) assume the structure as drawn.

With `CCCCCCCCCCNCCN[C@@]1(C)C[C@H](O[C@H]2[C@H](Oc3c4cc5cc3Oc3ccc(cc3Cl)[C@@H](O)[C@@H](NC(=O)[C@@H](CC(C)C)NC)C(=O)N[C@@H](CC(N)=O)C(=O)N[C@H]5C(=O)N[C@H]3C(=O)N[C@H](C(=O)N[C@H](C(=O)O)c5cc(O)c(CNCP(=O)(O)O)c(O)c5-c5cc3ccc5O)[C@H](O)c3ccc(c(Cl)c3)O4)O[C@H](CO)[C@@H](O)[C@@H]2O)O[C@@H](C)[C@H]1O` [TELAVANCIN], the Activity is on record as 35% in the assay on Staphylococcus aureus [1]; 11% in the assay on Staphylococcus aureus [2]; 11% with Staphylococcus aureus [3]; 9% in the assay with Staphylococcus aureus [5]; 11% in the assay with Staphylococcus aureus [6]; 39% in the assay with Staphylococcus aureus [7]. For the same molecule, the MBC in the assay on Staphylococcus aureus [4] amounted to 1 µg/mL (≈ 0.57 µM). Also, the MIC against Staphylococcus aureus [4] amounted to 0.25 µg/mL (≈ 0.142 µM).
`CN[C@H](CC(C)C)C(=O)N[C@H]1C(=O)N[C@@H](CC(N)=O)C(=O)N[C@H]2C(=O)N[C@H]3C(=O)N[C@H](C(=O)N[C@H](C(=O)O)c4cc(O)cc(O)c4-c4cc3ccc4O)[C@H](O)c3ccc(c(Cl)c3)Oc3cc2cc(c3O[C@@H]2O[C@H](CO)[C@@H](O)[C@H](O)[C@H]2O[C@H]2C[C@](C)(N)[C@H](O)[C@H](C)O2)Oc2ccc(cc2Cl)[C@H]1O` [VANCOMYCIN] returned an MBC against Staphylococcus aureus [4] of 8 µg/mL (≈ 5.52 µM).

The term MBC denotes the lowest tested concentration that kills the bacteria rather than only halting them. What is called MIC is the lowest concentration found to suppress growth.
